# Test results reported in ChEMBL document CHEMBL4270612, “Discovery of dual GyrB/ParE inhibitors active against Gram-negative bacteria” (Eur J Med Chem, 2018).
# How the values were obtained:
# Acinetobacter baumannii [1] = assay: Antibacterial activity against Acinetobacter baumannii ARC3515 after 24 hrs by broth microdilution method; type: functional; conditions: ARC3515, 24 h
# Procedure, shortened: (§1)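 Broth microdilution per CLSI. Bacterial suspension adjusted to 1×10^6 CFU/mL in cation-adjusted Mueller–Hinton broth and mixed 1:1 with 2-fold serial compound dilutions. Final DMSO 2.5% v/v. Plates incubated at 35 °C with shaking at 140 rpm for 24 h.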
# Pseudomonas aeruginosa [2] = assay: Antibacterial activity against Pseudomonas aeruginosa ARC3504 after 24 hrs by broth microdilution method; type: functional; conditions: ARC3504, 24 h; procedure, shortened: as §1
# Acinetobacter baumannii [3] = assay: Antibacterial activity against Acinetobacter baumannii ARC3492 after 24 hrs by broth microdilution method; type: functional; conditions: ARC3492, 24 h
# Procedure, shortened: (§2)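 Broth microdilution per CLSI. Bacterial suspension adjusted to 1×10^6 CFU/mL in cation-adjusted Mueller–Hinton broth and mixed 1:1 with 2-fold serial compound dilutions. Plates incubated at 35 °C with shaking at 140 rpm for 24 h.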
# Staphylococcus aureus [4] = assay: Antibacterial activity against methicillin-resistant Staphylococcus aureus FQ-R after 24 hrs by broth microdilution method; type: functional
# Procedure, shortened: (§3)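 Broth microdilution per CLSI. Bacterial suspensions adjusted to 1×10^6 CFU/mL in cation-adjusted Mueller–Hinton broth, mixed 1:1 with 2-fold serial compound dilutions (final DMSO 2.5% v/v). Incubation 35 °C, 140 rpm, 24 h.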
# Acinetobacter baumannii [5] = assay: Antibacterial activity against Acinetobacter baumannii ARC3657 after 24 hrs by broth microdilution method; type: functional; conditions: ARC3657, 24 h; procedure, shortened: as §1
# Pseudomonas aeruginosa [6] = assay: Antibacterial activity against Pseudomonas aeruginosa ARC3756 after 24 hrs by broth microdilution method; type: functional; conditions: ARC3756, 24 h; procedure, shortened: as §2
# Escherichia coli = assay: Antibacterial activity against tolC deficient Escherichia coli after 24 hrs by broth microdilution method; type: functional
# Procedure, shortened: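 Broth microdilution per CLSI guidelines. Inoculum adjusted to 1×10^6 CFU/mL in cation-adjusted Mueller–Hinton broth, added 1:1 to 2-fold serial compound dilutions; final DMSO 2.5% v/v. Plates incubated 35 °C, 140 rpm, 24 h.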
# Streptococcus pyogenes = assay: Antibacterial activity against Streptococcus pyogenes ARC838 after 24 hrs by broth microdilution method; type: functional; conditions: ARC838, 24 h; procedure, shortened: as §2
# Staphylococcus aureus [7] = assay: Antibacterial activity against methicillin-resistant Staphylococcus aureus USA100 after 24 hrs by broth microdilution method; type: functional; conditions: USA100, 24 h; procedure, shortened: as §3
# Acinetobacter baumannii [8] = assay: Antibacterial activity against Acinetobacter baumannii ARC2781 after 24 hrs by broth microdilution method; type: functional; conditions: ARC2781, 24 h; procedure, shortened: as §2
# Staphylococcus aureus [9] = assay: Antibacterial activity against Staphylococcus aureus ATCC 29213 after 24 hrs in presence of 2% human albumin by broth microdilution method; type: functional; conditions: ATCC 29213, 24 h
# Haemophilus influenzae = assay: Antibacterial activity against Haemophilus influenzae ATCC 49247 after 24 hrs by broth microdilution method; type: functional; conditions: ATCC 49247, 24 h; procedure, shortened: as §1
# Acinetobacter baumannii [10] = assay: Antibacterial activity against Acinetobacter baumannii ARC3486 after 24 hrs by broth microdilution method; type: functional; conditions: ARC3486, 24 h; procedure, shortened: as §1
# Pseudomonas aeruginosa [11] = assay: Antibacterial activity against Pseudomonas aeruginosa ARC003 after 24 hrs by broth microdilution method; type: functional; conditions: ARC003, 24 h; procedure, shortened: as §1
# Candida albicans = assay: Antifungal activity against Candida albicans ATCC 90028 after 24 hrs by broth microdilution method; type: functional; conditions: ATCC 90028, 24 h
# Acinetobacter baumannii [12] = assay: Antibacterial activity against Acinetobacter baumannii ARC2779 after 24 hrs by broth microdilution method; type: functional; conditions: ARC2779, 24 h; procedure, shortened: as §1
# Klebsiella pneumoniae = assay: Antibacterial activity against Klebsiella pneumoniae ARC1865 after 24 hrs by broth microdilution method; type: functional; conditions: ARC1865, 24 h; procedure, shortened: as §1
# Pseudomonas aeruginosa [13] = assay: Antibacterial activity against Pseudomonas aeruginosa ARC3505 after 24 hrs by broth microdilution method; type: functional; conditions: ARC3505, 24 h; procedure, shortened: as §1
# Pseudomonas aeruginosa [14] = assay: Antibacterial activity against Pseudomonas aeruginosa ARC3611 after 24 hrs by broth microdilution method; type: functional; conditions: ARC3611, 24 h; procedure, shortened: as §1
# Enterobacter cloacae = assay: Antibacterial activity against Enterobacter cloacae ARC3528 after 24 hrs by broth microdilution method; type: functional; conditions: ARC3528, 24 h; procedure, shortened: as §1
# Pseudomonas aeruginosa [15] = assay: Antibacterial activity against Pseudomonas aeruginosa ARC4063 after 24 hrs by broth microdilution method; type: functional; conditions: ARC4063, 24 h; procedure, shortened: as §2
# Pseudomonas aeruginosa [16] = assay: Antibacterial activity against Pseudomonas aeruginosa ARC3502 after 24 hrs by broth microdilution method; type: functional; conditions: ARC3502, 24 h; procedure, shortened: as §2
# Acinetobacter baumannii [17] = assay: (§4) Antibacterial activity against Acinetobacter baumannii ARC3495 after 24 hrs by broth microdilution method; type: functional; conditions: ARC3495, 24 h; procedure, shortened: as §1
# Acinetobacter baumannii [18] = assay: Antibacterial activity against Acinetobacter baumannii ARC3659 after 24 hrs by broth microdilution method; type: functional; conditions: ARC3659, 24 h; procedure, shortened: as §1
# [19] = Protein binding in human plasma; type: ADME, cell-free; conditions: read-out: PPB (converted)
# Acinetobacter baumannii [20] = assay: Antibacterial activity against Acinetobacter baumannii ARC3882 after 24 hrs by broth microdilution method; type: functional; conditions: ARC3882, 24 h; procedure, shortened: as §1
# [21] = Growth inhibition of human A549 cells; type: cell-based
# Acinetobacter baumannii [22] = assay: Antibacterial activity against Acinetobacter baumannii ARC3484 after 24 hrs by broth microdilution method; type: functional; conditions: ARC3484, 24 h; procedure, shortened: as §2
# [23] = Thermodynamic solubility of the compound at pH 7.4; type: physicochemical; conditions: buffer, read-out: Therm_solubility
# Acinetobacter baumannii [24] = assay: as §4; type: functional; conditions: ARC3495, 24 h; procedure, shortened: as §1; remark: listed apart in the source
# Acinetobacter baumannii [25] = assay: Antibacterial activity against Acinetobacter baumannii ARC2674 after 24 hrs by broth microdilution method; type: functional; conditions: ARC2674, 24 h; procedure, shortened: as §1
# Pseudomonas aeruginosa [26] = assay: Antibacterial activity against Pseudomonas aeruginosa ARC3514 after 24 hrs by broth microdilution method; type: functional; conditions: ARC3514, 24 h; procedure, shortened: as §2
# Acinetobacter baumannii [27] = assay: Antibacterial activity against Acinetobacter baumannii ARC3513 after 24 hrs by broth microdilution method; type: functional; conditions: ARC3513, 24 h; procedure, shortened: as §1
# Pseudomonas aeruginosa [28] = assay: Antibacterial activity against Pseudomonas aeruginosa ARC3925 after 24 hrs by broth microdilution method; type: functional; conditions: ARC3925, 24 h; procedure, shortened: as §2
# Acinetobacter baumannii [29] = assay: Antibacterial activity against Acinetobacter baumannii ARC2782 after 24 hrs by broth microdilution method; type: functional; conditions: ARC2782, 24 h; procedure, shortened: as §1
# Acinetobacter baumannii [30] = assay: Antibacterial activity against Acinetobacter baumannii ARC3489 after 24 hrs by broth microdilution method; type: functional; conditions: ARC3489, 24 h; procedure, shortened: as §1
# Pseudomonas aeruginosa [31] = assay: Antibacterial activity against Pseudomonas aeruginosa ARC3511 after 24 hrs by broth microdilution method; type: functional; conditions: ARC3511, 24 h; procedure, shortened: as §2
# Pseudomonas aeruginosa [32] = assay: Antibacterial activity against Pseudomonas aeruginosa ARC3729 after 24 hrs by broth microdilution method; type: functional; conditions: ARC3729, 24 h; procedure, shortened: as §1
# Pseudomonas aeruginosa [33] = assay: Antibacterial activity against Pseudomonas aeruginosa PAO1 after 24 hrs by broth microdilution method; type: functional; conditions: PAO1, 24 h; procedure, shortened: as §1
# Pseudomonas aeruginosa [34] = assay: Antibacterial activity against Pseudomonas aeruginosa ARC3506 after 24 hrs by broth microdilution method; type: functional; conditions: ARC3506, 24 h; procedure, shortened: as §1
# Pseudomonas aeruginosa [35] = assay: Antibacterial activity against Pseudomonas aeruginosa harboring MexABCDXY deletion mutant after 24 hrs by broth microdilution method; type: functional; procedure, shortened: as §3
# [36] = biological target: DNA topoisomerase 4 subunit B (Escherichia coli K-12, UniProt P20083); assay: Inhibition of Escherichia coli ParE
# Pseudomonas aeruginosa [37] = assay: Antibacterial activity against Pseudomonas aeruginosa ARC3606 after 24 hrs by broth microdilution method; type: functional; conditions: ARC3606, 24 h; procedure, shortened: as §1
# Pseudomonas aeruginosa [38] = assay: Antibacterial activity against Pseudomonas aeruginosa ARC3916 after 24 hrs by broth microdilution method; type: functional; conditions: ARC3916, 24 h; procedure, shortened: as §1
# Chain of DNA topoisomerase 4 subunit B (P20083 whole entry): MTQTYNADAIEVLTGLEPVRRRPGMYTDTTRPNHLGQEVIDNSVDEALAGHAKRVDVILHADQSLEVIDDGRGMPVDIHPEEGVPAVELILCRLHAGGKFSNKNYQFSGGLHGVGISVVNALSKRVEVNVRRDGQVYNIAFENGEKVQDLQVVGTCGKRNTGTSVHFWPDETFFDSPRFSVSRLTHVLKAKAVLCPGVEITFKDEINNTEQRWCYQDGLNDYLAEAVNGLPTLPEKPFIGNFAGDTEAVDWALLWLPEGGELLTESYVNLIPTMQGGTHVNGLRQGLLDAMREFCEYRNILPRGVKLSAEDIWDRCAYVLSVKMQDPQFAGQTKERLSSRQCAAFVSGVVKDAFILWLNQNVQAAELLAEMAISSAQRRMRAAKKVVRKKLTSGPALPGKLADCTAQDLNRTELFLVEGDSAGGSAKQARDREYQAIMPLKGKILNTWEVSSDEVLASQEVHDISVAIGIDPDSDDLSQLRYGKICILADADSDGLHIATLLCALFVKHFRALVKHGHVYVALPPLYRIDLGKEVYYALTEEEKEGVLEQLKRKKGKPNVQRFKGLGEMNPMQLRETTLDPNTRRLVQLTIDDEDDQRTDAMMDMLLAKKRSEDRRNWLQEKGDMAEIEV
smiles,measurement,setting,value
CCNC(=O)Nc1cc(-c2nc(C3CC3)cs2)c(-c2cc(-c3n[nH]c(=O)o3)cnc2N2C3CCC2CN(C)C3)cn1,MIC,Acinetobacter baumannii [1],2 µg/mL
same,MIC,Pseudomonas aeruginosa [2],4 µg/mL
same,MIC,Acinetobacter baumannii [3],1 µg/mL
same,MIC,Staphylococcus aureus [4],< 0.06 µg/mL
same,MIC,Acinetobacter baumannii [5],2 µg/mL
same,MIC,Pseudomonas aeruginosa [6],4 µg/mL
same,MIC,Escherichia coli,0.11 µg/mL
same,MIC,Streptococcus pyogenes,< 0.06 µg/mL
same,MIC,Staphylococcus aureus [7],< 0.06 µg/mL
same,MIC,Acinetobacter baumannii [8],0.25 µg/mL
same,MIC,Staphylococcus aureus [9],< 0.06 µg/mL
same,MIC,Haemophilus influenzae,< 0.06 µg/mL
same,MIC,Acinetobacter baumannii [10],2 µg/mL
same,MIC,Pseudomonas aeruginosa [11],1 µg/mL
same,MIC,Candida albicans,> 64 µg/mL
same,MIC,Acinetobacter baumannii [12],1 µg/mL
same,MIC,Klebsiella pneumoniae,16 µg/mL
same,MIC,Pseudomonas aeruginosa [13],4 µg/mL
same,MIC,Pseudomonas aeruginosa [14],4 µg/mL
same,MIC,Enterobacter cloacae,16 µg/mL
same,MIC,Pseudomonas aeruginosa [15],4 µg/mL
same,MIC,Pseudomonas aeruginosa [16],4 µg/mL
same,MIC,Acinetobacter baumannii [17],0.5 µg/mL
same,MIC,Acinetobacter baumannii [18],1 µg/mL
same,fraction unbound,[19],0.149
same,MIC,Acinetobacter baumannii [20],1 µg/mL
same,GI50,[21],> 25000 nM
same,MIC,Acinetobacter baumannii [22],2 µg/mL
same,solubility thermodynamic,[23],65.8 µM
same,MIC,Acinetobacter baumannii [24],0.5 µg/mL
same,MIC,Acinetobacter baumannii [25],4 µg/mL
same,MIC,Pseudomonas aeruginosa [26],2 µg/mL
same,MIC,Acinetobacter baumannii [27],4 µg/mL
same,MIC,Pseudomonas aeruginosa [28],4 µg/mL
same,MIC,Acinetobacter baumannii [29],1 µg/mL
same,MIC,Acinetobacter baumannii [30],1 µg/mL
same,MIC,Pseudomonas aeruginosa [31],1 µg/mL
same,MIC,Pseudomonas aeruginosa [32],4 µg/mL
same,MIC,Pseudomonas aeruginosa [33],1.14 µg/mL
same,MIC,Pseudomonas aeruginosa [34],2 µg/mL
same,MIC,Pseudomonas aeruginosa [35],0.23 µg/mL
same,IC50,[36],3 nM
same,MIC,Pseudomonas aeruginosa [37],4 µg/mL
same,MIC,Pseudomonas aeruginosa [38],2 µg/mL
